# Assay results collected from several papers.
# Compare with care: the assays were run in different laboratories.
# Observed: microbial growth
Structure (SMILES),organism,method,strain,time,notes,MIC
CCCCCC/C=C\CCCCCCCCCc1cc(O)cc(O)c1,Enterococcus faecium,broth dilution,,,drug-resistant strain,64 µg/mL
OC(Cn1cncn1)(Cn1cncn1)c1ccc(F)cc1F,Candida albicans,,28A,,,> 128 µg/mL
COC(=O)c1cc(-c2cccc(NC(=O)Nc3ccccc3C)c2)on1,Mycobacteroides chelonae,broth dilution,ATCC35752,48 h,,> 64 µg/mL
CN[C@H](CC(C)C)C(=O)N[C@H]1C(=O)N[C@@H](CC(N)=O)C(=O)N[C@H]2C(=O)N[C@H]3C(=O)N[C@H](C(=O)N[C@H](C(=O)O)c4cc(O)cc(O)c4-c4cc3ccc4O)[C@H](O)c3ccc(c(Cl)c3)Oc3cc2cc(c3O[C@@H]2O[C@H](CO)[C@@H](O)[C@H](O)[C@H]2O[C@H]2C[C@](C)(N)[C@H](O)[C@H](C)O2)Oc2ccc(cc2Cl)[C@H]1O,Enterococcus faecium,,ATCCBAA2317 VRE,,drug-resistant strain,250 µg/mL
CCCCCCCCCC(=O)N[C@@H](Cc1c[nH]c2ccccc12)C(=O)N[C@H](CC(N)=O)C(=O)N[C@@H](CC(=O)O)C(=O)N[C@@H]1C(=O)NCC(=O)N[C@@H](CCCN)C(=O)N[C@@H](CC(=O)O)C(=O)N[C@H](C)C(=O)N[C@@H](CC(=O)O)C(=O)NCC(=O)N[C@H](CO)C(=O)N[C@@H]([C@H](C)CC(=O)O)C(=O)N[C@@H](CC(=O)c2ccccc2N)C(=O)O[C@@H]1C,Enterococcus faecium,broth dilution,,,drug-resistant strain,0.25 µg/mL
O=c1c2cc(Br)ccc2nc(/C=C/c2ccc([N+](=O)[O-])cc2)n1-c1cccc(O)c1,Enterococcus faecium,broth dilution,NCTC7171,,,> 128 µg/mL
COC(=O)c1cc(-c2ccc(OC)c(NC(=O)Nc3ccc(Cl)c(Cl)c3)c2)on1,Mycobacteroides chelonae,broth dilution,ATCC35752,48 h,,> 64 µg/mL
O=c1c2ccccc2nc(CCc2ccccc2)n1-c1cccc(O)c1,Enterococcus faecium,broth dilution,NCTC7171,,,> 128 µg/mL
CCOC(=O)CON,Candida albicans,,28A,,,32 µg/mL
C=C(NC(=O)C(=C)NC(=O)c1csc(C2=N[C@@H]3c4csc(n4)[C@H]4NC(=O)c5csc(n5)[C@H]([C@](C)(O)[C@@H](C)O)NC(=O)[C@H]5CSC(=N5)/C(=C/C)NC(=O)[C@H]([C@@H](C)O)NC(=O)c5csc(n5)[C@]3(CC2)NC(=O)[C@H](C)NC(=O)C(=C)NC(=O)[C@H](C)NC(=O)[C@H]([C@@H](C)CC)N[C@@H]2C=Cc3c([C@H](C)O)cc(nc3[C@H]2O)C(=O)O[C@@H]4C)n1)C(N)=O,Enterococcus faecium,,,,,0.12 µg/mL
COC(=O)c1cc(-c2cccc(NC(=O)Nc3ccccc3)c2)on1,Mycobacteroides chelonae,broth dilution,ATCC35752,48 h,,> 64 µg/mL
O=c1c2ccccc2nc(Cc2ccccc2)n1-c1cccc(O)c1,Enterococcus faecium,broth dilution,NCTC7171,,,128 µg/mL
COC(=O)c1cc(-c2cccc(NC(=O)Nc3ccc(Cl)c(Cl)c3)c2)on1,Mycobacteroides chelonae,broth dilution,ATCC35752,48 h,,> 64 µg/mL
O=c1c2ccccc2nc(/C=C/c2ccc([N+](=O)[O-])cc2)n1-c1ccc(O)cc1,Enterococcus faecium,broth dilution,NCTC7171,,,64 µg/mL
